Reference: ChEMBL document CHEMBL5034012, “Procainamide-SAHA Fused Inhibitors of hHDAC6 Tackle Multidrug-Resistant Malaria Parasites” (J Med Chem, 2021)
Active and inactive are the calls of the source. No cut-off for these calls is given here.

What was measured:
Histone deacetylase 1 = Histone deacetylase 1 (Homo sapiens, UniProt Q13547); assay: Inhibition of human recombinant HDAC1 using Tosyl-Gly-ProLys(Ac)-AMC as substrate measured after 60 mins by fluorescence assay
Plasmodium falciparum [1] = assay: Antiplasmodial activity against asynchronous asexual culture of Plasmodium falciparum NF54 assessed as parasite growth inhibition; assay type: functional, organism-based
How it was run: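 Asynchronous asexual NF54 cultures exposed to 7-point, 2-step serial dilutions starting at 500nM. DHA served as positive control, DMSO as negative. IC50 interpolated from three independent experiments run in triplicate.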

HepG2 = assay: cells; assay type: functional, cell-based; details: Homo sapiens, HepG2, 72 h
Plasmodium falciparum [2] = assay: Antiplasmodial activity against ring stage Plasmodium falciparum 3D7 assessed as defective parasite division at 10 times IC50 concentration incubated for 24 hrs by transmission electron microscopy; assay type: functional, organism-based
How it was run: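 Harvested with Plasmagel and fixed in 4% PFA/0.1% glutaraldehyde. Gelatin-embedded; 60nm ultrathin sections. Anti-H3 (1/100) labelled with 10nm protein A-gold. Stained with methylcellulose/0.4% uranyl acetate and imaged by TEM at 120 kV.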

Plasmodium falciparum [3] = assay: Antiplasmodial activity against synchronized ring stage Plasmodium falciparum 3D7 assessed as parasite reduction rate in lag phase by measuring time required to achieve maximum speed of action at 10 times IC50 concentration; assay type: functional
How it was run: (§1)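 3D7 culture of mostly rings exposed to drug for 6, 24, 48, 72 or 96h. Then washed, serially diluted 1/3 in fresh RBC and grown 3 weeks. Growth read by SYBR-green I. Number of wells with growth used to back-calculate viable parasites at each time point and derive growth parameters. One experiment, run in duplicate.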

Plasmodium falciparum [4] = assay: Antiplasmodial activity against Plasmodium falciparum late stage IV-V gametocytes assessed as reduction in number of exflagellation centers in at 1 to 10 uM treated for 72 hrs; assay type: functional, organism-based; details: dose 1-10 µM
How it was run: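 Synchronous gametocytes induced; asexual forms removed with N-acetyl glucosamine for 5 days. Day-9 stage IV-V gametocytes, about 1% gametocytemia at 2% hematocrit, treated 72h at 10, 5, 1 or 0.5 µM against 0.1% DMSO. Then washed and recultured with daily medium changes. […], pelleted cells mixed 1:1 with human serum. Exflagellation centers counted over ≥10 fields at 40× within one hour. Two independent experiments; one-way ANOVA.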

Plasmodium falciparum [5] = assay: Antiplasmodial activity against Plasmodium falciparum stage IIb-III gametocytes assessed as abnormal morphology by measuring rounded/swollen at highest concentration measured after 72 hrs using Geimsa staining based assay; assay type: functional
How it was run: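 Day-4 stage IIb-III gametocytes (asexuals removed by N-acetyl glucosamine), about 1% gametocytemia at 2% hematocrit, treated 72h at 10, 5, 1 or 0.5 µM against 0.1% DMSO. Then washed and recultured with daily medium changes. Morphology and parasitemia scored daily on Giemsa-stained thin smears.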

[6] = molecular target: T1, Protein deacetylase HDAC6 (Homo sapiens, UniProt Q9UBN7); assay: Inhibition of human recombinant HDAC6 using Tosyl-Gly-ProLys(Ac)-AMC as substrate measured after 60 mins by fluorescence assay
T1 sequence (Q9UBN7 whole entry): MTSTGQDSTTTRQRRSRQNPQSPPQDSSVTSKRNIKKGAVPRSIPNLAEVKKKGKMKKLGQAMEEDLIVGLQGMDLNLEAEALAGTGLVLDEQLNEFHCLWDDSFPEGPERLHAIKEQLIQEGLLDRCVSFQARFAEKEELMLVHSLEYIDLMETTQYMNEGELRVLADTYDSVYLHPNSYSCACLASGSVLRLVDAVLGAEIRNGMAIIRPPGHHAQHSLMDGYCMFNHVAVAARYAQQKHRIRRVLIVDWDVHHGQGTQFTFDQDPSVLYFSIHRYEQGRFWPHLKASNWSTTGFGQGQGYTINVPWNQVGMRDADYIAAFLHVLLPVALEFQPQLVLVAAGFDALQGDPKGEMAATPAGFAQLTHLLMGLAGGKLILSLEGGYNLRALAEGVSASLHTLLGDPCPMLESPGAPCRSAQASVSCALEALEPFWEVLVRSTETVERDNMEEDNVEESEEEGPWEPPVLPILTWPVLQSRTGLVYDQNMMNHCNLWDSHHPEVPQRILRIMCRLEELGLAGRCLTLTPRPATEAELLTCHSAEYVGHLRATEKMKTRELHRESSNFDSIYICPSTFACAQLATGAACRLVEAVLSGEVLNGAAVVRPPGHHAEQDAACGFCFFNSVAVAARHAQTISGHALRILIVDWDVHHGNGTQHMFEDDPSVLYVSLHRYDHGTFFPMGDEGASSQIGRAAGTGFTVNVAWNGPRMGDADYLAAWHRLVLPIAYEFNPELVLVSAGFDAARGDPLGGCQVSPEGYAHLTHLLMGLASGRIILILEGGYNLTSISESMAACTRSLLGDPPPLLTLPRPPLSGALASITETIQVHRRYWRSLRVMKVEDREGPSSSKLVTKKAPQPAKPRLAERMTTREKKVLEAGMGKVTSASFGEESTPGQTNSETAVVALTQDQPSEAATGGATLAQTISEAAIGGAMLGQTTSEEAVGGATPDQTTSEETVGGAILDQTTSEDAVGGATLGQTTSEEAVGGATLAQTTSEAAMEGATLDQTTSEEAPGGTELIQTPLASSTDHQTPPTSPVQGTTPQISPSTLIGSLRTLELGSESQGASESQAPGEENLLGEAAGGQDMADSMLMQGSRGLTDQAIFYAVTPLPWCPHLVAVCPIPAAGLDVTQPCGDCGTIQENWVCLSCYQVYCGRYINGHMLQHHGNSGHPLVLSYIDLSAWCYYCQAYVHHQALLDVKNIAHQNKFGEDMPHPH

Histone deacetylase 3 = Histone deacetylase 3 (Homo sapiens, UniProt O15379); assay: Inhibition of human recombinant HDAC3 using Tosyl-Gly-ProLys(Ac)-AMC as substrate measured after 60 mins by fluorescence assay
Chain of Histone deacetylase 3 (O15379 whole entry): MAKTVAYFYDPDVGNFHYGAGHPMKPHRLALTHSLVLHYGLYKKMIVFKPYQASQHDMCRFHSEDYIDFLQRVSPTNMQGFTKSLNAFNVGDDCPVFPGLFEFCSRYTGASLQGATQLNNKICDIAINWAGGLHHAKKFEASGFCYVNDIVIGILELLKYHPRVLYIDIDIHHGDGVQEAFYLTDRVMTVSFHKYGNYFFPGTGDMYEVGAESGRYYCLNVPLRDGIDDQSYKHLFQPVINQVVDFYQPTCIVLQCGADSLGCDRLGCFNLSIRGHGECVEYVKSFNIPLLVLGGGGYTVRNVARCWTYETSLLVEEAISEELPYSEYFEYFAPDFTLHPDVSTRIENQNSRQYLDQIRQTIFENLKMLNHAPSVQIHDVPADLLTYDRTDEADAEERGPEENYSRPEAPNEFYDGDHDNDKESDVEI

Plasmodium falciparum [7] = assay: Inhibition of trophozoite-stage Plasmodium falciparum HDAC in using nuclear extract assessed as H4K16 hyperacetylation at 10 times IC50 concentration incubated for 4 hrs by Western blot analysis; details: in the assay text read “total extract” for “nuclear extract”
How it was run: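 Parasites exposed 4h at 10× IC50, with CQ and 0.1% DMSO as controls. Saponin-lysed (0.15%) and extracted in Laemmli/DTT buffer; 5.10⁶ parasites loaded per lane. Blots probed with anti-H4K16Ac (1/500) and anti-H3 (1/1000). H4K16Ac band intensity normalized to H3. Three independent experiments.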

[8] = Inhibition of Plasmodium falciparum NF54 HDAC using extract measured after 60 mins by fluorescence assay
Plasmodium falciparum [9] = assay: Antiplasmodial activity against synchronized ring stage Plasmodium falciparum 3D7 assessed as parasite reduction over one cycle upto 48 hrs at 10 times IC50 concentration; assay type: functional; details: time hrs <=48; how it was run: as §1
Histone deacetylase 2 = Histone deacetylase 2 (Homo sapiens, UniProt Q92769); assay: Inhibition of human recombinant HDAC2 using Tosyl-Gly-ProLys(Ac)-AMC as substrate measured after 60 mins by fluorescence assay
Chain of Histone deacetylase 2 (Q92769 whole entry): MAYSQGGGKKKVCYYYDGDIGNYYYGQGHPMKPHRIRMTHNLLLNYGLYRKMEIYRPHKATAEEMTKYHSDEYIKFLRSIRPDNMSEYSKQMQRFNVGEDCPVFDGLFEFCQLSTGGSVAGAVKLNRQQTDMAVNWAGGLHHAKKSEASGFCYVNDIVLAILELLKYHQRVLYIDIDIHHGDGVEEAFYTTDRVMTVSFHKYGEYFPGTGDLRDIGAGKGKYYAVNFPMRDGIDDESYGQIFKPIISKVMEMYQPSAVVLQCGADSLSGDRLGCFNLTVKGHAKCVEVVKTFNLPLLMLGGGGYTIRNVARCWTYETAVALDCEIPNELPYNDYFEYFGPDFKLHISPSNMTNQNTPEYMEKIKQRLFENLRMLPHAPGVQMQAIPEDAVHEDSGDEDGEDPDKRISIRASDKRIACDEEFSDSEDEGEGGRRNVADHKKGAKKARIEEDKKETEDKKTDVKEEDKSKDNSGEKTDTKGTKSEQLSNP

Histone deacetylase = assay: Inhibition of human HDAC using human HeLa cell nuclear extract measured after 60 mins by fluorescence assay; assay type: tissue-based

Chain of Histone deacetylase 1 (Q13547 whole entry): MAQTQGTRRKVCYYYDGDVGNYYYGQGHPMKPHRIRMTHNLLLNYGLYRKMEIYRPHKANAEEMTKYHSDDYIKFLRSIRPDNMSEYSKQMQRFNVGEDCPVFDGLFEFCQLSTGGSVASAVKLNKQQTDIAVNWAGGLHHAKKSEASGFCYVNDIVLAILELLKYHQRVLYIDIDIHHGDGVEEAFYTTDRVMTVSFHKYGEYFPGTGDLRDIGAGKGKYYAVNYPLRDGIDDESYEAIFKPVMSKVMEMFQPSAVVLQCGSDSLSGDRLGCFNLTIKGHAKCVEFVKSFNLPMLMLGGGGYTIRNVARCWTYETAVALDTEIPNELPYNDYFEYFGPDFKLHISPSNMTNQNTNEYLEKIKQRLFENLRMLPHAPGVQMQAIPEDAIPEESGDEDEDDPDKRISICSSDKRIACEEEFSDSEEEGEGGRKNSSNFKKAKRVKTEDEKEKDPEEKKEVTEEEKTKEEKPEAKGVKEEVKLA

Row | SMILES | IC50 (Histone deacetylase 1) [µM] | IC50 (Plasmodium falciparum [1]) [µM] | IC50 (HepG2) [µM] | Activity (Plasmodium falciparum [2]) | Time (Plasmodium falciparum [3]) [h] | Activity (Plasmodium falciparum [4]) | Activity (Plasmodium falciparum [5]) | IC50 [6] [µM] | IC50 (Histone deacetylase 3) [µM] | fold change (FC) (Plasmodium falciparum [7]) | IC50 [8] [µM] | log(activity) (Plasmodium falciparum [9]) | IC50 (Histone deacetylase 2) [µM] | IC50 (Histone deacetylase) [µM]
1 | O=C(CCCCCCC(=O)Nc1ccc(C(=O)NC2CCNCC2)cc1)NO | 0.15 | 0.052 | 230 | Active | 6 | Active | <=90% | 0.019 | 0.11 | 6 | 0.48 | 4.22 | 0.27 | 0.14
2 | CCN(CC)CCNC(=O)c1ccc(NC(=O)CCCCCCC(=O)NO)cc1 | 0.07 | 0.041 | 8.4 | Active | 0 | Active | <=90% | 0.014 | 0.07 | 6 | 0.38 | 3.8 | 0.08 | 0.06
